From PubChem
SENP6 block: SENP6 protease inhibitors, primary screen, biochemical, luminescence, uHTS. hit rate 1.8% among 330,000. Sentrin-specific protease 6 (Homo sapiens), Q9GZR1. Recombinant SENP6 catalytic domain, aminoluciferin luminescence. inhibition, % at 10 µM;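 active = inhibition above about 50% at the single tested dose, limit read from the data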
SENP8 block-1: human SENP8 protease inhibitors, primary screen, biochemical, fluorescence, Nedd8 protein substrate, uHTS | recombinant SENP8 | inhibition, % at 20 µM | hit rate 0.64% among 360,000 | AID 602440, 2012; in the data active = inhibition mostly above about 40%, no sharp cut-off; inactive = mostly below about 27%
SENP8 block-2: SENP8 protease inhibitors, primary screen, biochemical, luminescence | Sentrin-specific protease 8 (Homo sapiens), Q96LD8 | purified SENP8, Z-RLRGG-aminoluciferin cleavage | inhibition, % at 10 µM | hit rate 1.2% among 330,000; in the data active = inhibition above about 50%
UCH37 DUB inh: inhibitors of human UCH37 deubiquitinase, primary screen, biochemical, Ub-AMC cleavage, fluorescence | Ubiquitin carboxyl-terminal hydrolase isozyme L5 (Homo sapiens), Q9Y5K5 | purified proteasome/UCH37 | inhibition, % (no concentration beside the values) | hit rate 0.33% among 330,000 | AID 588478, 2011;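 active = mean inhibition over replicate wells above about 20%, limit read from the data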
Target sequence (Q9Y5K5 whole entry, looked up): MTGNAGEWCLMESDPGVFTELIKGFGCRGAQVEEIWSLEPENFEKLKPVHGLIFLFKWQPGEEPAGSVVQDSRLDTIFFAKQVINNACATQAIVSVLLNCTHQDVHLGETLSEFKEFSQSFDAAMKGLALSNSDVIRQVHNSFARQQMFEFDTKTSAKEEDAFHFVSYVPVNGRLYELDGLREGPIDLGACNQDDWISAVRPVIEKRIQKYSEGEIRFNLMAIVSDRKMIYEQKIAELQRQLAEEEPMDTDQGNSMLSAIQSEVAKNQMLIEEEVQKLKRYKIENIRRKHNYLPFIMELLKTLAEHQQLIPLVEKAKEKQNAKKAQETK
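assay system = human UCH37 enzyme supplied as purified proteasome complex | amount = proteasome at 0.15 nM in the dispensed enzyme solution | schedule = 30 min compound-proteasome preincubation then 25 min substrate reaction, room temperature | measured by = fluorescence, ex 355 nm, em 460 nm | benchmarks = no-proteasome wells (full inhibition) and compound-free wells (no inhibition)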
SENP7 inh: SENP7 protease inhibitors, primary screen, biochemical, luminescence, uHTS | recombinant SENP7, Z-RLRGG-aminoluciferin luminescence, 40 min | inhibition, % at 5 µM | hit rate 1.5% among 330,000;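 active = inhibition above about 50% at the single test dose, limit read from the data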
SENP1 inh: human SENP1 catalytic domain inhibitors, primary screen, biochemical, FRET, uHTS; inhibition, % at 10 µM; hit rate 0.21% among 360,000; AID 624204, 2012; recombinant SENP1 catalytic domain, CyPet-SUMO1-YPet FRET cleavage;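 active = inhibition at least 30% at 10 µM, raw YFP signal under a set limit, fluorescence ratio 0.5 to 1.5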
Target sequence (Q9P0U3 419-644 limits assumed): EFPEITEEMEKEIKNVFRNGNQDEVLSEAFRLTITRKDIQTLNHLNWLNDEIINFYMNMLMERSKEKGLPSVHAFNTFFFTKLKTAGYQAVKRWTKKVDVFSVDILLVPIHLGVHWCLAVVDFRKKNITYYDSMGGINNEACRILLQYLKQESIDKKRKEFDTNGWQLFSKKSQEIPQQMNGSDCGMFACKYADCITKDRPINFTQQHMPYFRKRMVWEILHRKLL
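material = recombinant human SENP1 catalytic domain, His6-tagged | quantity = 20 pM enzyme | reagent = 25 nM SUMO1 FRET substrate | compound dosing = 10 µM single point, 0.5% DMSO | timing = 50 min enzyme reaction, room temperature, light-protected | detection = FRET, CFP and YFP emission | control set = no-enzyme low, enzyme-DMSO high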
SENP8 confirm: SENP8 protease inhibitors, retest, confirmation, biochemical, luminescence, single concentration. shares compounds with SENP7 inh. Recombinant SENP8, Z-RLRGG-aminoluciferin luminescence, 60 min. inhibition, % at 12.5 µM. hit rate 40% among 6,200. AID 488912, 2010;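 active = mean inhibition across replicates above about 50%, limit read from the data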
SENP6 confirm: SENP6 protease inhibitors, confirmation, biochemical, luminescence, single concentration | shares compounds with SENP7 inh | recombinant SENP6, Z-RLRGG-aminoluciferin luminescence | AID 488915, 2010 | hit rate 58% among 6,200 | inhibition, % at 12.5 µM
SENP7 conf: SENP7 protease inhibitors, retest, confirmation, biochemical, luminescence, single concentration; shares compounds with SENP7 inh; recombinant SENP7, Z-RLRGG-aminoluciferin luminescence, 40 min; inhibition, % at 12.5 µM; hit rate 69% among 6,200; AID 488917, 2010
Casp3 SENP sel: caspase-3 protease inhibitors, confirmation, selectivity assay for SENP inhibitor project, biochemical, single concentration | inhibition, % at 12.5 µM | shares compounds with SENP7 inh | hit rate 60% among 6,200 | purified caspase-3, Z-DEVD-aminoluciferin luminescence, 60 min;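 active = mean inhibition above about 50%, limit read from the data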
SENP luc ctr: counter-screen for SENP inhibitors: luminescence interference; hit rate 39% among 6,200; inhibition, % at 12.5 µM; shares compounds with SENP7 inh; Pre-incubated SENP8/Z-RLRGG-aminoluciferin, luciferase luminescence interference; AID 488919;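 active = mean inhibition above about 50% when retested at one dose, limit read from the data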
Hits are given with their value; 0 = inactive; - = no result shown. Most compounds without a hit are left out; they make up all but 2.6% or so of the library.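 Rule for the calls, unless noted: active = mean inhibition above about 50% in the one-dose retest (limit read from the data); inactive = the rest.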

SMILES	SENP6 block	SENP8 block-1	SENP8 block-2	UCH37 DUB inh	SENP7 inh	SENP1 inh	SENP8 confirm	SENP6 confirm	SENP7 conf	Casp3 SENP sel	SENP luc ctr
O=C(CNc1ccc(Br)cc1)c1ccccc1	71	0	0	0	0	0	0	0	0	0	0
COc1cc(OC)cc(C(=O)/C=C2\Sc3ccccc3N2C)c1	0	0	0	0	0	0	-	-	-	-	-
COc1ccc(NC(=O)n2ncc3c(C)cccc32)cc1	74.1	0	72.1	0	60.6	0	84.1	83.1	95.2	63.0	72.8
CC(=NNC(=O)c1cccs1)c1cccc(N)c1	-	-	-	0	-	-	-	-	-	-	-
Cc1ccccc1Cn1nnc(-c2ccc(C(=O)O)cc2)n1	0	0	0	0	0	0	-	-	-	-	-
CN(Cc1c(C(=O)NN=Cc2ccc(F)cc2)nnn1-c1nonc1N)C1CCCCC1	-	-	-	0	-	-	-	-	-	-	-
CC(C)c1ccc(N=Cc2c(O)c3ccccc3oc2=O)cc1	85	0	63	0	91	0	58	60	77	0	0
Cc1ccsc1C=NNC(=O)c1nnn(-c2nonc2N)c1C(C)C	-	-	-	0	-	-	-	-	-	-	-
CCOc1ccc(C(=O)Nc2cccc(C)n2)cc1	87.3	0	79.9	0	91.4	0	0	83.4	98.3	94.3	87.3
N#Cc1c(/N=C/c2ccco2)sc2c1CCCCC2	92	0	94	-	96	0	0	98	69	75	0
ON=C1CCCc2ccc(Cl)cc21	-	-	-	0	-	-	-	-	-	-	-
Cc1ccc2nc(NC(=O)c3ccco3)sc2c1	92	0	93	0	96	0	0	94	101	92	58
CC(=O)Nc1cccc(C(=O)NN=Cc2ccc(C)o2)c1	-	-	-	0	-	-	-	-	-	-	-
O=C(CN1CCC(n2nnc3cc(F)ccc32)CC1)NCCc1nc2ccccc2[nH]1	0	0	0	0	52	0	0	0	0	0	0
Cc1ccnc(NC(=O)c2ccc(Cl)s2)c1	75.6	0	66.6	0	71.8	0	76.1	74.9	93.2	86.1	77.2
CCOc1ccc(N(CC(=O)NCc2ccccc2OC)S(C)(=O)=O)cc1	0	0	0	0	0	0	-	-	-	-	-
CC(=O)c1cccc(-c2ccc3c(=O)[nH]c(Nc4ccccc4)cc3c2)c1	99	0	97	31	95	0	95	97	95	97	0
CNC(=O)N(O)C1N(N=Cc2ccccc2O)C(=S)SC1(C)C (centres undefined)	-	-	-	0	-	-	-	-	-	-	-
COc1ccc(C(=O)Nc2cc3c(cc2Cl)OCCCO3)cc1	0	0	0	0	0	0	-	-	-	-	-
COC(=O)c1ccccc1N/C=C/C(=O)c1ccc(Br)cc1	66.0	0	0	-	52.7	0	0	0	0	0	0
CC1=CCCC(C)(C)C1/C=C/C(C)=NNC(=O)c1ccncc1 (centres undefined)	-	-	-	0	-	-	-	-	-	-	-
Fc1cccc2sc(N3CCCCC3)nc12	59.4	0	0	0	0	0	0	0	71.2	0	0
CCCOc1ccc(C=NNC(=O)c2ccc3c(c2)OCO3)c(OCCC)c1	-	-	-	0	-	-	-	-	-	-	-
CCOC(=O)C1=C(N)n2c(sc(=Cc3ccccc3)c2=O)=C(C(=O)OCC)C1c1ccccc1 (centres undefined)	-	-	-	0	-	-	-	-	-	-	-
Cc1c(N=Cc2ccco2)n(Cc2ccccc2)c2ccccc12	-	-	-	0	-	-	-	-	-	-	-
SMILES	SENP6 block	SENP8 block-1	SENP8 block-2	UCH37 DUB inh	SENP7 inh	SENP1 inh	SENP8 confirm	SENP6 confirm	SENP7 conf	Casp3 SENP sel	SENP luc ctr
CCOC(=O)c1cc2c(=O)c3cc(C)ccc3oc2nc1C	0	0	71	0	92	0	0	0	0	60	0
COC/C=C/C1=CC2=CC(=O)C(C)(OC(=O)c3cnc4ccccc4n3)C(=O)C2=CN1C1CCCCC1 (centres undefined)	0	-	0	-	0	-	-	-	-	-	-
N#Cc1c(N=Cc2cccs2)sc2c1CCC2	-	-	-	0	-	-	-	-	-	-	-
C[C@H]1CN(S(=O)(=O)C(C)(C)C)[C@H](CCO)/C1=C\c1ccccc1	-	0	-	0	-	0	-	-	-	-	-
CCCC1CC(C)(C(C)=NNC(N)=S)OC1=O (centres undefined)	-	-	-	0	-	-	-	-	-	-	-
COc1ccc(C=NNC(=O)c2ccccc2OCc2ccccc2)c(OC)c1	-	-	-	0	-	-	-	-	-	-	-
COc1ccc2c(c1)sc1nc(-c3ccccc3)cn12	96.4	0	95.8	-	98.9	0	0	100.9	103.7	98.2	98.7
COc1ccc2c(c1)Cc1sc(NC(=O)c3ccccc3)nc1-2	95	0	91	0	90	0	0	65	88	66	0
O=c1oc(-c2ccco2)nc2sc3c(c12)CCCC3	72	0	0	0	0	0	66	54	52	0	0
c1c2c(cc3sc(N4CCOCC4)nc13)OCCO2	94	0	89	0	94	0	89	93	100	96	57
Cc1cccc(/C=N/NC(=O)c2ccc3c(c2)OCCO3)c1O	93.7	0	94.3	-	96.5	0	95.5	98.3	102.6	94.3	65.9
S=c1[nH]nc(-c2ccccn2)n1N=Cc1ccc(-c2ccccc2Cl)o1	-	-	-	0	-	-	-	-	-	-	-
O=C(N/N=C/c1cc([N+](=O)[O-])ccc1O)c1ccc2c(c1)OCCO2	93.0	0	84.8	-	88.9	0	0	0	0	0	0
COc1ccc(-c2cn3cc(C(F)(F)F)cc(Cl)c3n2)cc1	0	0	0	0	0	0	-	-	-	-	-
Cc1ccc(C=C2C(=O)c3ccccc3C2=O)o1	97	0	79	0	95	0	96	97	101	96	75
O=C(OCc1nc2ccccc2s1)c1cccs1	74	0	0	0	0	0	63	70	84	0	64
O=C(Nc1ccc2c(c1)CCC2)c1ccccc1Br	0	0	0	0	0	0	-	-	-	-	-
Cc1ccc(C(=O)c2coc3ccc(O)c(Cl)c23)cc1	0	0	0	0	0	0	-	-	-	-	-
